Blank lines part the entries; values can stand above or below the compound they belong to.
Tests used:
[1] = Drug metabolism in Sprague-Dawley rat hepatocytes assessed as amide hydrolysis at 1 to 10 uM by LC-MS analysis; assay type: ADME, cell-based, Hepatocyte
Summary of the method: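 Hepatocytes at 1 × 10^6 cells/ml in William's medium incubated at 37°C with gentle shaking under 5% CO2. Substrate was at […]. Metabolites were analysed by LC-MS.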

[2] = Cmax in Wistar Hannover rat at 70 umol/kg, po qd measured on day 1; conditions: in vivo
[3] = AUC (0 to 24 hrs) in Wistar Hannover rat at 200 umol/kg, po qd measured on day 1; conditions: plasma
[4] = AUC (0 to 24 hrs) in Sprague-Dawley rat at 200 umol/kg, po qd administered for 7 days measured on day 7; assay type: ADME, organism-based; design: dose 200 umol/kg, time < 24 hr, route oral; conditions: plasma
Summary of the method: (§1)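 Toxicity study 2: 2 female satellite rats per dose group. Dosing was once daily by oral gavage (10 ml/kg) for 7 days. Tail-vein EDTA blood was taken at 2, 4, 6, 7 and 24 h on day 1 and on day 7, then chilled and centrifuged to plasma. Parent and M1 were quantified by LC-MS/MS, with M1 measured in negative electrospray mode.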

Rattus norvegicus [5] = test: Toxicity in Wistar Hannover rat kidney assessed as increase in plasma urea level at >= 500 to 1000 umol/kg, po qd administered for 7 days measured on day 7; assay type: organism-based; conditions: in vivo, 168 h
Summary of the method: (§2)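 Wistar Hannover rats, about 8 weeks old, were acclimatized about 2 weeks and randomized by body weight. Dosing was by oral gavage (10 ml/kg) once daily for 7 days, with vehicle controls. At the end of dosing, plasma (lithium heparin) was taken from the orbital plexus under isoflurane/oxygen anaesthesia, and urea and creatinine were measured.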

[6] = Cmax in Sprague-Dawley rat at 70 umol/kg, po qd administered for 7 days measured on day 7; assay type: ADME, organism-based; design: dose 70 umol/kg, route oral; conditions: in vivo; summary of the method: as §1
Rattus norvegicus [7] = test: Toxicity in Wistar Hannover rat kidney assessed as pathophysiological changes at 70 to 500 umol/kg, po qd administered for 7 days measured on day 7; conditions: in vivo, 168 h
Rattus norvegicus [8] = test: Toxicity in Wistar Hannover rat kidney assessed as increase in plasma creatinine level at >= 500 to 1000 umol/kg, po qd administered for 7 days measured on day 7; assay type: organism-based; conditions: in vivo, 168 h; summary of the method: as §2
[9] = Cmax in Sprague-Dawley rat at 200 umol/kg, po qd administered for 7 days measured on day 7; assay type: ADME, organism-based; design: dose 200 umol/kg, route oral; conditions: in vivo; summary of the method: as §1
[10] = Cmax in Wistar Hannover rat at 200 umol/kg, po qd measured on day 1; conditions: in vivo
[11] = AUC (0 to 24 hrs) in Sprague-Dawley rat at 70 umol/kg, po qd administered for 7 days measured on day 7; assay type: ADME, organism-based; design: time < 24 hr, dose 70 umol/kg, route oral; conditions: plasma; summary of the method: as §1
[12] = AUC (0 to 24 hrs) in Wistar Hannover rat at 70 umol/kg, po qd measured on day 1; conditions: plasma
Rattus norvegicus [13] = test: Toxicity in Wistar Hannover rat kidney assessed as crystals in urine at 76 to 230 umol/kg, po qd administered for 7 days measured on day 7 by hematoxylin/eosin staining-based light microscopic analysis; assay type: organism-based; conditions: in vivo, 168 h
[14] = Cmax in Sprague-Dawley rat at 170 umol/kg, po qd administered for 7 days measured on day 7; assay type: ADME, organism-based; design: dose 170 umol/kg, route oral; conditions: in vivo; summary of the method: as §1
[15] = AUC (0 to 24 hrs) in Wistar Hannover rat at 170 umol/kg, po qd measured on day 1; conditions: plasma
Rattus norvegicus [16] = test: Toxicity in Wistar Hannover rat kidney assessed as crystals in urine at 500 umol/kg, po qd administered for 7 days measured on day 7; assay type: organism-based; conditions: in vivo, 168 h
[17] = Cmax in Wistar Hannover rat at 500 umol/kg, po qd measured on day 1; conditions: in vivo
[18] = Cmax in Wistar Hannover rat at 170 umol/kg, po qd measured on day 1; conditions: in vivo
[19] = AUC (0 to 24 hrs) in Sprague-Dawley rat at 170 umol/kg, po qd administered for 7 days measured on day 7; assay type: ADME, organism-based; design: time < 24 hr, dose 170 umol/kg, route oral; conditions: plasma; summary of the method: as §1
Prostaglandin E synthase = target: T1, Prostaglandin E synthase (Homo sapiens, UniProt O14684); test: Inhibition of human mPGES-1 by whole blood assay
T1 sequence (O14684 whole entry): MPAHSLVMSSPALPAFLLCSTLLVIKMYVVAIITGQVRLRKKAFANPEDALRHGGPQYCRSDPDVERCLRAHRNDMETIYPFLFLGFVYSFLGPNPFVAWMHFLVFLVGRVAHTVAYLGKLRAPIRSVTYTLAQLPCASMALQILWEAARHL

[20] = AUC (0 to 24 hrs) in Sprague-Dawley rat at 500 umol/kg, po qd administered for 7 days measured on day 7; assay type: ADME, organism-based; design: dose 500 umol/kg, time < 24 hr, route oral; conditions: plasma; summary of the method: as §1
[21] = Cmax in Sprague-Dawley rat at 500 umol/kg, po qd administered for 7 days measured on day 7; assay type: ADME, organism-based; design: dose 500 umol/kg, route oral; conditions: in vivo; summary of the method: as §1
[22] = AUC (0 to 24 hrs) in Wistar Hannover rat at 500 umol/kg, po qd measured on day 1; conditions: plasma
Rattus norvegicus [23] = test: Drug level in Wistar Hannover rat treated with [14C]-AZ'7847 at 500 umol/kg, po qd administered for 7 days measured on day 7 by radio monitoring method; assay type: ADME, organism-based; conditions: in vivo, 168 h
Hepatocyte [24] = test: Drug level in Sprague-Dawley rat hepatocytes treated with AZ'7847 at 1 to 10 uM by radio monitoring method; assay type: ADME, cell-based
Summary of the method: (§3)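 Metabolic profiling in rat hepatocytes at 1 × 10^6 cells/ml in William's medium, shaken gently at 37°C under 5% CO2. Substrate was tested at two concentrations (1 and 10). For radio detection, a 14C-labelled substrate was separated on an Atlantis T3 column (1 ml/min) with a 1:20 split to the MS and a flow scintillation monitor.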

Hepatocyte [25] = test: Drug level in Sprague-Dawley rat hepatocytes treated with AZ'7847 at 1 to 10 uM by LC-MS analysis; assay type: ADME, cell-based; summary of the method: as §3

- Drug metabolism [1]: metabolite_not_detected
- Cmax [2]: 50 µM
- AUC(0-t) at 24 h [3]: 970 µM·h
- AUC at 24 h [4]: 1070 µM·h
- Cmax [6]: 50 µM
- Cmax [9]: 110 µM
- Cmax [10]: 90 µM
- AUC at 24 h [11]: 550 µM·h
- AUC(0-t) at 24 h [12]: 610 µM·h
SMILES: COc1cc(C(=O)NS(=O)(=O)c2ccccc2S(N)(=O)=O)ccc1C#CC1CC1
- Activity (Rattus norvegicus [5]): Non-toxic
- Activity (Rattus norvegicus [7]): Non-toxic
- Activity (Rattus norvegicus [8]): Non-toxic
- Activity (Rattus norvegicus [13]): Non-toxic

- Cmax [14]: 190 µM
- AUC(0-t) at 24 h [15]: 1260 µM·h
- Drug metabolism [1]: metabolite_not_detected
- Cmax [17]: 300 µM
- Cmax [18]: 170 µM
- AUC at 24 h [19]: 1600 µM·h
- IC50 (Prostaglandin E synthase): > 2000 nM
- AUC at 24 h [20]: 3010 µM·h
- Cmax [21]: 320 µM
- AUC(0-t) at 24 h [22]: 3410 µM·h
SMILES: CC(C)C#Cc1ccc(C(=O)NS(=O)(=O)c2ccccc2S(N)(=O)=O)cc1OCCC(F)(F)F
- Activity (Rattus norvegicus [16]): Toxic
- Activity (Rattus norvegicus [5]): Non-toxic
- Activity (Rattus norvegicus [7]): Non-toxic
- Activity (Rattus norvegicus [8]): Non-toxic

- Drug metabolism (Rattus norvegicus [23]): metabolite_detected
- Drug metabolism (Hepatocyte [24]): metabolite_detected
- Drug metabolism (Hepatocyte [25]): metabolite_detected
SMILES: O=[14C](O)c1ccc(C#Cc2ccccc2)cc1
